Source: ChEMBL document CHEMBL4219037, “Modified biphenyl Hsp90 C-terminal inhibitors for the treatment of cancer” (Bioorg Med Chem Lett, 2017)
Activity calls are given as the source filed them. The calls are words filed in the database; no cut-off is given here.

Assays:
[1] = tested on: MCF7; test: Antiproliferative activity against human MCF7 cells after 72 hrs by MTS assay; assay type: functional, cell-based; conditions: MCF7, 72 h
Method in brief: (§1)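 Cells kept in Advanced DMEM/F12 at 37 °C, 5% CO2, humidified. Seeded at 3000 cells/well, left 24 h, then given compound or vehicle in DMSO (1% DMSO final) at varying concentrations for 72 h. Viable cells read by MTS/PMS proliferation kit. Vehicle wells set to 100% proliferation. IC50 as mean ± SD of at least three separate experiments run in triplicate.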

[2] = Antiproliferative activity against human LNCaP-LN3 cells after 72 hrs by MTS assay; assay type: functional, cell-based; conditions: LNCaP-LN3, 72 h; method in brief: as §1
[3] = molecular target: T1, Heat shock protein HSP90 (Homo sapiens) (UniProt P07900+P08238); test: Inhibition of […] HSP90 in human MCF7 cells assessed as reduction in HSP90 expression at 4.49 to 44.95 uM after 24 hrs by Western blot analysis relative to control; assay type: cell-based
[4] = Antiproliferative activity against human PC3MM2 cells after 72 hrs by MTS assay; assay type: functional, cell-based; conditions: PC3MM2, 72 h; method in brief: as §1
[5] = molecular target: T1, Heat shock protein HSP90 (Homo sapiens); test: Inhibition of C-terminal HSP90 in human MCF7 cells assessed as degradation of HER2 at 4.49 to 44.95 uM after 24 hrs by Western blot analysis relative to control; assay type: cell-based
[6] = molecular target: T1, Heat shock protein HSP90 (Homo sapiens); test: Inhibition of C-terminal HSP90 in human MCF7 cells assessed as degradation of cyclin D1 at 4.49 to 44.95 uM after 24 hrs by Western blot analysis relative to control; assay type: cell-based
[7] = tested on: SK-BR-3; test: Antiproliferative activity against human SKBR3 cells after 72 hrs by MTS assay; assay type: functional, cell-based; conditions: SK-BR-3, 72 h; method in brief: as §1
[8] = molecular target: T1, Heat shock protein HSP90 (Homo sapiens); test: Inhibition of C-terminal HSP90 in human MCF7 cells assessed as degradation of cRAF at 4.49 to 44.95 uM after 24 hrs by Western blot analysis relative to control; assay type: cell-based
[9] = molecular target: T1, Heat shock protein HSP90 (Homo sapiens); test: Inhibition of […] HSP90 in human MCF7 cells assessed as reduction in HSP90 expression at 2.945 to 29.45 uM after 24 hrs by Western blot analysis relative to control; assay type: cell-based
[10] = molecular target: T1, Heat shock protein HSP90 (Homo sapiens); test: Inhibition of C-terminal HSP90 in human MCF7 cells assessed as degradation of cyclin D1 at 2.945 to 29.45 uM after 24 hrs by Western blot analysis relative to control; assay type: cell-based
[11] = molecular target: T1, Heat shock protein HSP90 (Homo sapiens); test: Inhibition of C-terminal HSP90 in human MCF7 cells assessed as degradation of cRAF at 2.945 to 29.45 uM after 24 hrs by Western blot analysis relative to control; assay type: cell-based
[12] = molecular target: T1, Heat shock protein HSP90 (Homo sapiens); test: Inhibition of C-terminal HSP90 in human MCF7 cells assessed as degradation of HER2 at 2.945 to 29.45 uM after 24 hrs by Western blot analysis relative to control; assay type: cell-based

SMILES | IC50 [1] [µM] | IC50 [2] [µM] | inhibition [3] | IC50 [4] [µM] | inhibition [5] | inhibition [6] | IC50 [7] [µM] | inhibition [8] | inhibition [9] | inhibition [10] | inhibition [11] | inhibition [12]
COc1cccc(-c2cc(C(=O)NCCc3ccc(O[C@@H]4OC(C)(C)[C@H](OC)[C@@H](O)[C@H]4O)c(C)c3-c3cccc(F)c3)ccc2OC)c1 | 8.99 | 25.1 | inactive | > 50 | Active | Active | 43.5 | Active | – | – | – | –
COc1cccc(-c2cc(C(=O)NCCc3ccc(OC4CCN(C)CC4)c(N)c3-c3cccc(F)c3)ccc2OC)c1 | 11.3 | 22.4 | – | 18.9 | – | – | 15.3 | – | – | – | – | –
CC(C)=CCc1cc(C(=O)NCCc2ccc(OC3CCN(C)CC3)c(O)c2-c2cccc(F)c2)ccc1O | 1.45 | 23.1 | – | 42.3 | – | – | 3.25 | – | – | – | – | –
COc1cccc(-c2cc(C(=O)NCCc3c(OC)cc(OC4CCN(C)CC4)cc3-c3cccc(F)c3)ccc2OC)c1 | 8.71 | > 100 | – | 32.1 | – | – | 5.72 | – | – | – | – | –
CO[C@@H]1[C@@H](O)[C@@H](O)[C@H](Oc2ccc(CCNC(C)=O)c(-c3cccc(F)c3)c2)OC1(C)C [CEMDOMESPIB] | > 500 | > 500 | – | > 500 | – | – | > 500 | – | – | – | – | –
COc1cccc(-c2cc(C(=O)NCCc3ccc(O[C@@H]4OC(C)(C)[C@H](OC)[C@@H](O)[C@H]4O)cc3-c3cccc(F)c3)ccc2OC)c1 | > 50 | 15.9 | – | > 50 | – | – | > 50 | – | – | – | – | –
COc1cccc(-c2cc(C(=O)NCCc3cc(C)c(OC4CCN(C)CC4)cc3-c3cccc(F)c3)ccc2OC)c1 | 9.14 | 20.8 | – | 13.9 | – | – | 7.81 | – | – | – | – | –
COc1cccc(-c2cc(C(=O)NCCc3c(O)cc(O[C@@H]4OC(C)(C)[C@H](OC)[C@@H](O)[C@H]4O)cc3-c3cccc(F)c3)ccc2OC)c1 | 23.8 | > 50 | – | > 50 | – | – | 23.5 | – | – | – | – | –
COc1cccc(-c2cc(C(=O)NCCc3cc(C)c(O[C@@H]4OC(C)(C)[C@H](OC)[C@@H](O)[C@H]4O)cc3-c3cccc(F)c3)ccc2OC)c1 | > 50 | > 100 | – | > 100 | – | – | 43.9 | – | – | – | – | –
COc1cccc(-c2cc(C(=O)NCCc3ccc(OC4CCN(C)CC4)c(O)c3-c3cccc(F)c3)ccc2OC)c1 | 11.3 | 22.4 | – | 8.61 | – | – | 9.29 | – | – | – | – | –
COc1cc(OC2CCN(C)CC2)cc(-c2cccc(F)c2)c1CCNC(=O)c1ccc(O)c(CC=C(C)C)c1 | 7.86 | > 100 | – | 1.84 | – | – | 8.16 | – | – | – | – | –
COc1cccc(-c2cc(C(=O)NCCc3ccc(OC4CCN(C)CC4)cc3-c3cccc(F)c3)ccc2OC)c1 | 15.4 | 22.5 | – | 5.49 | – | – | 23.7 | – | – | – | – | –
COc1cccc(-c2cc(C(=O)NCCc3c(O)cc(OC4CCN(C)CC4)cc3-c3cccc(F)c3)ccc2OC)c1 | 12.2 | 44.8 | – | > 50 | – | – | 15.7 | – | – | – | – | –
COc1cccc(-c2cc(C(=O)NCCc3ccc(OC4CCN(C)CC4)c(C)c3-c3cccc(F)c3)ccc2OC)c1 | 17.8 | > 50 | – | > 50 | – | – | 21.3 | – | – | – | – | –
COc1cccc(-c2cc(C(=O)NCCc3c(OC)cc(O[C@@H]4OC(C)(C)[C@H](OC)[C@@H](O)[C@H]4O)cc3-c3cccc(F)c3)ccc2OC)c1 | 44.7 | 8.09 | – | 10.6 | – | – | 49.4 | – | – | – | – | –
CC(C)=CCc1cc(C(=O)NCCc2c(O)cc(OC3CCN(C)CC3)cc2-c2cccc(F)c2)ccc1O | 5.89 | 22.8 | – | 1.32 | – | – | 7.59 | – | inactive | Active | Active | Active
CC(C)=CCc1cc(C(=O)NCCc2cc(C)c(OC3CCN(C)CC3)cc2-c2cccc(F)c2)ccc1O | 35.6 | > 100 | – | > 100 | – | – | 15.2 | – | – | – | – | –
